{"data": "Published values collected from several papers", "target": "Glycogen synthase kinase-3 beta (GSK3B, Homo sapiens, UniProt P49841)", "mode": "inhibitor", "note": "Protocols differ between the studies behind these lines."}
{"SMILES": "COc1cc2ncnc(Nc3ccc(Oc4ccccc4)c(C)c3C)c2cc1OC", "test": "enzyme activity", "setting": "1 µM", "inhibition [%]": 4}
{"SMILES": "O=C1CN(/N=C/c2ccc(-c3ccc([N+](=O)[O-])cc3)o2)C(O)=N1", "test": "enzyme activity, ADP detection", "setting": "100 µM", "inhibition [%]": 31.2}
{"SMILES": "COc1cccc2c(NCc3ccccc3)nc(-n3c(N)nc4ccccc43)nc12", "test": "target engagement in cells, chemoproteomics", "setting": "20 mM", "inhibition [%]": 1}
{"SMILES": "CSc1nc(C)c(-c2ccnc(Nc3ccc(N4CCOCC4)cc3)c2)[nH]1", "test": "enzyme activity", "setting": "10 µM", "inhibition [%]": 5.7}
{"SMILES": "CCCS(=O)(=O)Nc1ccc(F)c(C(=O)c2c[nH]c3ncc(-c4ccc(Cl)cc4)cc23)c1F", "test": "enzyme activity", "setting": "1 µM", "inhibition [%]": "< 20"}
{"SMILES": "CCN(CC)CCNC(=O)c1c(C)[nH]c(/C=C2\\C(=O)Nc3ccc(F)cc32)c1C", "test": "enzyme activity", "setting": "10 µM", "inhibition [%]": 3}
{"SMILES": "NC(=O)c1cnccn1", "test": "enzyme activity, ADP detection", "setting": "100 µM", "inhibition [%]": 7.9}
{"SMILES": "CN(c1ncccc1CNc1nc(Nc2ccc3c(c2)CC(=O)N3)ncc1C(F)(F)F)S(C)(=O)=O", "test": "enzyme activity", "setting": "1 µM", "inhibition [%]": 92.7}
{"SMILES": "Cc1nc(-c2ccc(OCC(C)C)c(C#N)c2)sc1C(=O)O", "test": "enzyme activity, ADP detection", "setting": "100 µM", "inhibition [%]": 66.9}
{"SMILES": "CS(=O)(=O)Nc1cccc(-c2csc(NC(=O)CSc3nc4nccnc4c(=O)n3CCc3ccccc3)n2)c1", "test": "enzyme activity", "setting": "10 µM", "inhibition [%]": 2}
{"SMILES": "CN(C)C1CCN(CC#Cc2nn(C3CCCC3)c3nc(NCc4ccccc4)ncc23)C1 (stereo not shown)", "test": "enzyme activity, FRET", "setting": "0.1 µM", "inhibition [%]": -4}
{"SMILES": "CN1CC(Oc2cnc(C#N)cc2-c2ccn3nc(NC(=O)C4CC4)cc3c2)C1", "test": "enzyme activity", "setting": "1 µM", "inhibition [%]": -8}
{"SMILES": "NS(=O)(=O)Cc1noc2ccccc12", "test": "enzyme activity, ADP detection", "setting": "100 µM", "inhibition [%]": 21.9}
